In ChEMBL document CHEMBL1124761, “Polyamine analogues with antitumor activity” (J Med Chem, 1990):
Activity calls are given as the source filed them. The rule behind the calls is not given here.

Assays:
L1210 [1] = assay: (§1) Antitumor activity against L1210 leukemia in BDF1 male mice at the dose of 5 mg/kg when given with 5.0 mg/kg of diallenylputrescine; format: functional, Mus musculus
In short: (§2)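 BDF1 male mice were inoculated ip with 10^5 L1210 cells on day 0. Agents were given ip once daily on days 1-9, alone or with diallenylputrescine at 2.5 or 5.0 mg/kg. Mean survival time was reported ± SD (n=5). %T/C = treated survival/control survival × 100.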

L1210 [2] = assay: (§3) Antitumor activity against L1210 leukemia in BDF1 male mice at the dose of 5 mg/kg; format: functional, Mus musculus
In short: (§4)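 L1210 leukemia, 10^5 cells inoculated ip into BDF1 male mice on day 0. Analogue given ip once daily on days 1-9; where stated, diallenylputrescine (PAO inhibitor) was co-given at 2.5 or 5.0 mg/kg. Mean survival time ± SD (n=5). %T/C = treated survival time/control survival time × 100.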

L1210 [3] = assay: (§5) Antitumor activity against L1210 leukemia in BDF1 male mice at the dose of 10 mg/kg when given with 5.0 mg/kg of diallenylputrescine; format: functional, Mus musculus; in short: as §4
L1210 [4] = assay: (§6) Antitumor activity against L1210 leukemia in BDF1 male mice at the dose of 10 mg/kg; format: functional, Mus musculus; in short: as §4
L1210 [5] = assay: as §5; format: functional, Mus musculus; in short: as §2; remark: listed apart in the source
L1210 [6] = assay: Tested for the T/C (survival time treated /survival time control x 100) after intraperitoneal administration of 5 mg/kg in 10 E 5 L1210 cells on day 0; format: functional, Mus musculus
In short: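 Male BDF1 mice, in groups of six, were inoculated ip with 10^5 L1210 cells on day 0. Tetrahydrochloride salts were given at 5 mg/kg every 3 h (×4) on days 3-5. T/C = survival time treated/survival time control × 100.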

L1210 [7] = assay: as §1; format: functional, Mus musculus; in short: as §4; remark: listed apart in the source
L1210 [8] = assay: as §6; format: functional, Mus musculus; in short: as §2; remark: listed apart in the source
L1210 [9] = assay: as §3; format: functional, Mus musculus; parameters: unit not given here; in short: as §2
L1210 [10] = assay: Tested for the T/C (survival time treated /survival time control x 100) after intraperitoneal administration of 25 mg/kg in 10 E 5 L1210 cells on day 0; format: functional, Mus musculus
L1210 [11] = assay: Tested for the T/C (survival time treated/survival time control x 100) after intraperitoneal administration of 50 mg/Kg in 10 E 5 L1210 cells on day 0; not active; format: functional; details: Mus musculus
[12] = Tested for in vitro half life period against polyamine oxidase after intraperitoneal administration; format: ADME; details: ip
[13] = biological target: Peroxisomal N(1)-acetyl-spermine/spermidine oxidase (Mus musculus) (UniProt Q8C0L6); assay: Tested for the in vivo inhibitory activity against polyamine oxidase in mice at a dose of 1 mg/kg; format: functional, organism-based; parameters: dose 1 mg/kg
Sequence of Peroxisomal N(1)-acetyl-spermine/spermidine oxidase (Mus musculus) (Q8C0L6 whole entry): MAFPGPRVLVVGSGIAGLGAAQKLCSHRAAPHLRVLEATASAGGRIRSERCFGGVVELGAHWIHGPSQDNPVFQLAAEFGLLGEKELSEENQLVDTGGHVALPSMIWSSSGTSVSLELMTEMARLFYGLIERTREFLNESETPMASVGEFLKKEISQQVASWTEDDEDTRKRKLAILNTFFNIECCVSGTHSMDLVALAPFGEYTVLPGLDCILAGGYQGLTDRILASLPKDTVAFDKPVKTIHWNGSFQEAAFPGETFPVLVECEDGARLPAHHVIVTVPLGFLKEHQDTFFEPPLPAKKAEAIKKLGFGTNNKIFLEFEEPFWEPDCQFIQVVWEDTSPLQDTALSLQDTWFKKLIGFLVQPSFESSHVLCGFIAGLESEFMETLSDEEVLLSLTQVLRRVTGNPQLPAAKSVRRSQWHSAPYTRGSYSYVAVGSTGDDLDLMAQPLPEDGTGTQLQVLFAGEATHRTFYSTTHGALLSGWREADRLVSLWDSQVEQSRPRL
In short: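 Mice received drug ip 24 h before sacrifice. Liver homogenised and polyamine oxidase activity assayed. Protein by Bradford method with BSA standard.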

L1210 [14] = assay: Effect of 25 mg/kg spermidine coadministered with 25 mg/kg compound on the tumor cell concentration (L1210) of compound; format: functional, Mus musculus
In short: (§7)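 BDF1 male mice bearing ip L1210 cells. Starting day 4, ip dosing with analogue, alone or with putrescine or spermidine, at the doses indicated. Killed 4 h after the final dose; tumour cells recovered by peritoneal lavage. Drug and polyamines quantified by HPLC, pmol/10^6 cells, mean of three determinations.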

L1210 [15] = assay: Effect of 25 mg/kg spermidine coadministered with 25 mg/kg compound on the tumor cell concentration (L1210) of putrescine; format: functional, Mus musculus; in short: as §7
L1210 [16] = assay: Effect of 25 mg/kg spermidine coadministered with 25 mg/kg compound on the tumor cell concentration (L1210) of spermine; format: functional, Mus musculus; in short: as §7
L1210 [17] = assay: Effect of 25 mg/kg spermidine coadministered with 25 mg/kg compound on the tumor cell concentration (L1210) of spermidine; format: functional, Mus musculus; in short: as §7
L1210 [18] = assay: Effect of 25 mg/kg putrescine coadministered with 25 mg/kg compound on the tumor cell concentration (L1210) of putrescine; format: functional, Mus musculus; in short: as §7
L1210 [19] = assay: Effect of 25 mg/kg putrescine coadministered with 25 mg/kg compound on the tumor cell concentration (L1210) of compound; format: functional, Mus musculus; in short: as §7
L1210 [20] = assay: Effect of 25 mg/kg putrescine coadministered with 25 mg/kg compound on the tumor cell concentration (L1210) of spermidine; format: functional, Mus musculus; in short: as §7
L1210 [21] = assay: Effect of 25 mg/kg putrescine coadministered with 25 mg/kg compound on the tumor cell concentration (L1210) of spermine; format: functional, Mus musculus; in short: as §7
L1210 [22] = assay: (§8) Antitumor activity against L1210 leukemia in BDF1 male mice at the dose of 5 mg/kg when given with 2.5 mg/kg of diallenylputrescine; format: functional, Mus musculus; in short: as §4
L1210 [23] = assay: as §8; format: functional, Mus musculus; in short: as §2; remark: listed apart in the source
L1210 [24] = assay: Effect of 25 mg/kg putrescine or spermidine coadministered with 25 mg/kg compound on the tumor cell concentration (L1210) of compound; format: functional, Mus musculus; in short: as §7
L1210 [25] = assay: Modulation of the antitumor activity against L1210 Leukemia at 25 mg/kg along with 25 mg/kg spermidine days 1-7, 1 dose / day; format: functional, Mus musculus
L1210 [26] = assay: Effect of 25 mg/kg putrescine or spermidine coadministered with 25 mg/kg compound on the tumor cell concentration (L1210) of spermine; format: functional, Mus musculus; in short: as §7
L1210 [27] = assay: Modulation of the antitumor activity against L1210 Leukemia by 25 mg/kg ip days 1-7, 1 dose/day; format: functional, Mus musculus; details: route intraperitoneal
L1210 [28] = assay: Effect of 25 mg/kg putrescine or spermidine coadministered with 25 mg/kg compound on the tumor cell concentration (L1210) of putrescine; format: functional, Mus musculus; in short: as §7
L1210 [29] = assay: Modulation of the antitumor activity against L1210 Leukemia at 25 mg/kg along with 25 mg/kg putrescine days 1-7, 1 dose / day; format: functional, Mus musculus
L1210 [30] = assay: Effect of 25 mg/kg putrescine or spermidine coadministered with 25 mg/kg compound on the tumor cell concentration (L1210) of spermidine; format: functional, Mus musculus; in short: as §7

CCNCCCNCCCCCCCCNCCCN.Cl.Cl.Cl.Cl
Mean survival time (L1210 [1]): 8.4 | T/C (L1210 [2]): 100% | T/C (L1210 [3]): 155% | T/C (L1210 [4]): 112% | Mean survival time (L1210 [5]): 12.4 | T/C (L1210 [6]): 145% | T/C (L1210 [7]): 105% | Mean survival time (L1210 [8]): 9 | Mean survival time (L1210 [9]): 7.6

NCCCNCCCN [NORSPERMIDINE]
T/C (L1210 [10]): 179%

C=C=CCNCCCNCCCNCC=C=C
T/C (L1210 [11]): inactive | T50 [12]: 4 min | PAO activity (pM min-1 mg-1) [13]: 1

NCCCOCCCN
T/C (L1210 [11]): inactive

NCCCCNCCCN.NCCCNCCCCCCCCNCCCN
Effect (L1210 [14]): 114 pM (10e6*cells)-1 | Effect (L1210 [15]): 51.7 pM (10e6*cells)-1 | Effect (L1210 [16]): 817 pM (10e6*cells)-1 | Effect (L1210 [17]): 2174 pM (10e6*cells)-1

CCCNCCCNCCCCCCCCNCCCNCCC
T/C (L1210 [11]): inactive

CN(CCCN)CCCN
T/C (L1210 [11]): inactive

CC(CCN)NCCCCCCCCNC(C)CCN (centres undefined)
T/C (L1210 [11]): inactive

NCCCS(=O)(=O)CCCN
T/C (L1210 [11]): inactive

c1ccc(CNCCCNCCCCCCCCNCCCNCc2ccccc2)cc1
T/C (L1210 [11]): inactive

NCCCCCCCCN
T/C (L1210 [11]): inactive

NCCCCSCCCN
T/C (L1210 [11]): inactive

CCNCCCNCCCCCCCCNCCCNCC.Cl.Cl.Cl.Cl
Mean survival time (L1210 [1]): 11.4 | T/C (L1210 [2]): 122% | T/C (L1210 [3]): 287% | T/C (L1210 [4]): 112% | Mean survival time (L1210 [5]): 23 | T/C (L1210 [6]): 135% | T/C (L1210 [7]): 142% | Mean survival time (L1210 [8]): 9 | Mean survival time (L1210 [9]): 9.8

CN(C)CCCNCCCCCCCCNCCCN(C)C
T/C (L1210 [11]): inactive

CN(CCCN)CCCCCCCCN(C)CCCN
T/C (L1210 [11]): inactive

NCCCCN.NCCCNCCCCCCCCNCCCN
Effect (L1210 [18]): 120 pM (10e6*cells)-1 | Effect (L1210 [19]): 520 pM (10e6*cells)-1 | Effect (L1210 [20]): 1060 pM (10e6*cells)-1 | Effect (L1210 [21]): 799 pM (10e6*cells)-1

C=C=CCNCCCCNCC=C=C
T50 [12]: 1 min

CC(N)CCNCCCCCCCCNCCC(C)N.Cl.Cl.Cl.Cl (centres undefined)
T/C (L1210 [2]): 195% | T/C (L1210 [22]): 376% | T/C (L1210 [6]): 206% | Mean survival time (L1210 [23]): 25.6 | Mean survival time (L1210 [9]): 13.3

Cl.Cl.Cl.Cl.NCCCNCCCCCCCCNCCCN
Effect (L1210 [24]): 580 pM (10e6*cells)-1 | Mean survival time (L1210 [25]): 8.3 days | Effect (L1210 [26]): 1110 pM (10e6*cells)-1 | Mean survival time (L1210 [27]): 16.2 days | Effect (L1210 [28]): 37.4 pM (10e6*cells)-1 | Mean survival time (L1210 [29]): 15 days | Effect (L1210 [30]): 1711 pM (10e6*cells)-1 | T/C (L1210 [6]): 350%

CNCCCNCCCNC
T/C (L1210 [11]): inactive

NCCCNCCCOCCCNCCCN
T/C (L1210 [11]): inactive

CNCCCNCCCCCCCCNCCCNC.Cl.Cl.Cl.Cl
Mean survival time (L1210 [1]): 12.6 | T/C (L1210 [2]): 142% | T/C (L1210 [3]): 317% | T/C (L1210 [4]): 172% | Mean survival time (L1210 [5]): 25.4 | T/C (L1210 [6]): 206% | T/C (L1210 [7]): 157% | Mean survival time (L1210 [8]): 13.8 | Mean survival time (L1210 [9]): 11.4

CCCCNCCCNCCCCCCCCNCCCNCCCC
T/C (L1210 [11]): inactive

C=C=CCNCCCNCCCCCCCCNCCCNCC=C=C.Cl.Cl.Cl.Cl
T/C (L1210 [11]): inactive | T50 [12]: 2 min | PAO activity [13]: 4.1 pM/min

NCCCCCCCCNCCCN
T/C (L1210 [11]): inactive

CN(C)CCCNCCCN(C)C
T/C (L1210 [11]): inactive

CNCCCCCCCCNC
T/C (L1210 [11]): inactive

NCCCCCCCN
T/C (L1210 [11]): inactive

NCCCSCCCN
T/C (L1210 [11]): inactive
